zfTRPN1 agonist = zebrafish TRPN1 channel agonists, primary screen, cell-based, HEK293, calcium fluorescence; actives 0.18% (n = 220,000); activation, % at 3 µM; HEK293 zebrafish TRPN1-YFP, Fluo-8 calcium fluorescence; 100% = response to 87 µM carbachol; AID 1424, 2008;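 active = activation above its plate's cutoff, the mean activation of test wells on that plate plus 3 SD, cut at about 19% in these data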;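 note: 0% = DMSO alone and 100% = 87 µM carbachol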
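Material: zebrafish TRPN1-YFP in HEK293 cells. Doses: one dose of 3 µM, 0.3% DMSO. Incubation: dye 1 h 37 °C plus 30 min RT. Measured by: intracellular calcium fluorescence with Fluo-8.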
CRFR2-BP ag = agonists of CRF-BP/CRF-R2 complex, primary screen, cell-based, HEK293, calcium dye fluorescence, uHTS; calcium dye fluorescence (FLIPR); percent of saturating CRF peptide response; activation, % at 13.2 µM; actives 0.46% (n = 350,000); AID 588473, 2011;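 active = activation of at least 50%, plus an integration ratio under a set limit after plate pattern correction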;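 note: plate controls were neutral control wells without compound for no effect and CRF at EC100 for full effect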
CRFBP-R2 block = antagonists of CRF-BP/CRF-R2 complex, primary screen, cell-based, HEK293, calcium dye fluorescence, uHTS. CRF-induced calcium fluorescence. inhibition, % at 11.8 µM. actives 0.59% (n = 350,000). AID 588475, 2011;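 active = inhibition of the ligand-induced calcium signal above about 50% at the single tested concentration, limit read from the data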
TRPML3 agonist = human TRPML3 channel agonists, primary screen, cell-based, HEK293 TRPML3-YFP, Fluo-8 calcium fluorescence, 3 µM. 100% = the carbachol control signal. activation, % at 3 µM. actives 0.29% (n = 220,000);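 active = activation above its plate's cutoff, the mean activation of the plate's test wells plus 3 SD, cut at about 12% in these data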;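 note: 0% = DMSO only wells and 100% = carbachol wells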
Target sequence (Q8TDD5 whole entry, looked up): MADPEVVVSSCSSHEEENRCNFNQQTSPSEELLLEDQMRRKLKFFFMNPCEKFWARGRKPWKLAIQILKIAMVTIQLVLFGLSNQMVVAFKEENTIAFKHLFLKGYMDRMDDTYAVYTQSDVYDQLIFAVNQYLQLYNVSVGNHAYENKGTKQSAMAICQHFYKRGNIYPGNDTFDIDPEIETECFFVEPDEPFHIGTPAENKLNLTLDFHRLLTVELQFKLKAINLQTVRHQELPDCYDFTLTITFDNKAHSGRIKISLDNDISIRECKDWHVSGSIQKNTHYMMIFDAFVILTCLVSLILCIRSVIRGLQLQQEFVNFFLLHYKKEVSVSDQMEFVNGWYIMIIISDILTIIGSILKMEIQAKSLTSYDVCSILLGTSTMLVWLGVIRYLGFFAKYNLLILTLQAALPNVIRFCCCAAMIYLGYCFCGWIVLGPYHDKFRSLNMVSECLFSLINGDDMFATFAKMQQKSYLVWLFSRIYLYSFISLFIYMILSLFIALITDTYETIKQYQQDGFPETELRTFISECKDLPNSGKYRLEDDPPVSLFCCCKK
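Material: HEK293 cells stably carrying human TRPML3-YFP; compound dosing: single dose, 3 µM final nominal compound, 0.3% DMSO final; incubation: 1-h 37 °C dye load, 5-s basal, 120-s post-compound reads; technique: Fluo-8 intracellular calcium fluorescence, excitation 470-495 nm, emission 515-575 nm; read-out basis: percent activation from peak-to-basal fluorescence ratio, scaled between DMSO and carbachol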
Starred values were filed as active, the others as inactive; i = inactive; / = no result shown. A selection: hits, their analogues and other compounds. The true share with any hit is near 1.2%.

SMILES | zfTRPN1 agonist | CRFR2-BP ag | CRFBP-R2 block | TRPML3 agonist
CCN1C(=O)/C(=C/C=C2\N(CC)c3cc(S(=O)(=O)N(C)C)ccc3N2c2ccccc2)SC1=S | 21.8* | 73.1* | -51.5 | 5.6
O=C(Nc1ccc(OC(F)(F)F)cc1)c1ccc(-n2cncn2)nc1 | 3.7 | -0.8 | 2.2 | 1.1
O=C(NC1CCCCC1)C1CCCN1S(=O)(=O)c1cccc2nsnc12 (stereo not given) | 0.4 | -2.2 | -2.1 | 0.6
Cc1nc(Cc2nnc(SCC(=O)N(C)c3ccccc3)o2)cs1 | / | -1.7 | 12.5 | /
COP(=O)(OC)c1nc(-c2ccc([N+](=O)[O-])cc2)oc1N1CCCCC1 | / | 54.3* | -43.9 | /
S=C(NCc1ccccc1)Nc1nccs1 | / | 3.5 | -27.4 | /
COc1ccc(-c2cc3ccccc3[nH]2)cc1 | 0.7 | 0.1 | 59.7* | 0.2
O=c1c2oc3ccccc3c2[nH]c(=S)n1-c1ccccc1 | -0.3 | 1.9 | -9.1 | 1.2
CCOc1ccc(S(=O)(=O)Nc2cc(C)ccn2)c2ccccc12 | 0.3 | 1.4 | 6.0 | 0.1
CCOC(=O)c1cc(C#N)c(Oc2ccccc2OC)nc1-c1ccccc1 | 0.2 | 0.3 | 56.5* | -0.9
Cn1c2ccccc2c(=O)c2c(=O)n(C3CCCCCC3)c(C3CCCCC3)nc21 | 0.0 | 127.1* | -29.9 | 1.0
O=C(NCC(c1ccco1)N1CCCC1)c1ccc(S(=O)(=O)Nc2ccc(F)cc2)cc1 (stereo not given) | / | 23.2 | -16.7 | /
COc1cc(/C=C2\SC(=O)N(Cc3ccc(Cl)cc3)C2=O)cc([N+](=O)[O-])c1O | -1.1 | -0.3 | 54.7* | 0.8
C=CCOc1ccc(C2=NOC(C(=O)Nc3ccc4c(c3)OCCO4)C2)cc1 (stereo not given) | / | -0.5 | -9.5 | /
CC1=[N+]([O-])C(C)(C)N(O)C1(C)C | 0.1 | 152.1* | -143.1 | 1.2
Cc1ccc2cc(S(=O)(=O)NCCCC(=O)O)ccc2c1 | -0.8 | -0.6 | 3.8 | 0.5
Cc1c(-n2cc(C(=O)c3cc(F)ccc3O)cc(C#N)c2=O)c(=O)n(-c2ccccc2)n1C | 3.2 | 51.1* | -10.1 | 1.4
CN1CCN(Cc2c(O)ccc3cc(-c4ccccn4)c(=O)oc23)CC1 | 0.5 | 63.2* | -7.4 | 0.2
CS(=O)(=O)Nc1cccc(-c2cn3c(n2)SCC3)c1 | / | -0.3 | -2.6 | /
Cc1ccccc1SCC(=O)NNC(=O)c1ccccc1O | / | 1.0 | 0.7 | /
COc1ccc([C@H]2CC(=O)C=C(c3cc(Br)ccc3OC)C2)cc1 | / | 1.6 | -5.7 | /
CN(C)CCNC(C(=O)Nc1cccc(S(=O)(=O)N2CCOCC2)c1)c1ccccc1 (stereo not given) | / | -0.8 | -1.0 | /
CC(=O)Oc1c(C)cc(Cl)cc1C(=O)Nc1ccc([N+](=O)[O-])cc1Cl | 26.1* | 83.0* | 29.6 | 8.5
Cc1ccc(CN(C(=O)c2ccccc2[N+](=O)[O-])C2CCS(=O)(=O)C2)o1 (stereo not given) | / | 2.4 | 57.6* | /
Cc1ccccc1/C=C/c1cc[n+](C)cc1 | -0.1 | 1.1 | -28.6 | 0.2
SMILES | zfTRPN1 agonist | CRFR2-BP ag | CRFBP-R2 block | TRPML3 agonist
N#Cc1cc(C(=O)c2ccccc2O)cn(-c2nccs2)c1=O | 47.0* | 238.8* | -224.2 | 33.6*
CCC1S/C(=N/N=C/c2ccco2)N(c2ccc(F)cc2)C1=O (stereo not given) | 0.8 | -1.3 | 1.2 | 0.5
Cn1cc(S(=O)(=O)CC(=O)Nc2ccc3c(c2)OCCO3)c2ccccc21 | -1.2 | 0.4 | -22.4 | 0.3
Cc1nn(C)c(C(=O)NC(=S)Nc2ccccc2Br)c1Cl | / | 93.0* | -73.4 | /
Cc1ccc(C2=[N+]([O-])C(C)(C)N(O)C2(C)C)cc1 | 0.8 | -4.2 | 14.8 | 1.1
CCCN1C(=O)S/C(=C/c2ccc(N3CCOCC3)o2)C1=O | 10.0 | 61.0* | -29.2 | 4.1
Cc1ccc(NC(=O)COC(=O)c2cccnc2Cl)cc1S(=O)(=O)N1CCOCC1 | / | -3.4 | 64.0* | /
Cc1cc(=O)oc2cc(NC(=O)C3CCCC3)ccc12 | 1.8 | -1.3 | -5.0 | 1.3
CCOC(=O)C1C(c2cc(OC)c(O)c(OC)c2)NC(=S)NC1(O)C(F)(F)F (stereo not given) | 0.9 | 0.8 | 9.8 | 0.4
COC(=O)CN1C(=O)S/C(=C/c2ccc(N3CCCCC3)o2)C1=O | 1.3 | 56.5* | -29.6 | 0.7
N#Cc1ccc(NC(=O)Nc2ccc(Oc3ccc(NC(=O)Nc4ccc(C#N)cc4)cc3)cc2)cc1 | 2.9 | 4.5 | 10.9 | 0.9
O=C1/C(=C\c2cc(Br)cc(Br)c2O)SC(=S)N1Cc1ccccc1 | / | 20.7 | 63.6* | /
CCOc1ccc(-c2c(C(=O)N/N=C(\C)c3ccncc3)nnn2-c2nonc2N)cc1 | / | -0.7 | -10.7 | /
CCn1c(-c2ccc(F)cc2)cnc1SCC(=O)N1CCc2ccccc21 | -0.8 | / | / | -1.5
CCOC(=O)c1cc(C)sc1NC(=O)CCC(=O)O | -0.8 | 4.7 | 58.8* | 0.6
c1ccc(C(c2nnnn2Cc2cccs2)N2CCN(C3CCCC3)CC2)cc1 (stereo not given) | 0.8 | -2.5 | 65.1* | 1.3
CCn1c(SCC(=O)N(C)c2c(N)n(Cc3ccccc3)c(=O)[nH]c2=O)nc2ccccc21 | -1.2 | 0.9 | -0.5 | -0.2
NC(=O)C1(S(=O)(=O)c2ccccc2)CCCCC1 | 0.4 | 4.4 | -10.6 | 0.5
CCc1ccc[n+](-c2[nH]c(=O)sc2/C=N/NC([S-])=Nc2ccccc2)c1 | 6.9 | 84.8* | -48.0 | 2.6
Cc1cc(C)nc(/N=C(\N)Nc2ccc(SC(F)F)cc2)n1 | 36.0* | 25.0 | -20.9 | 16.6*
COc1ccc(NC(=O)c2c(F)cccc2F)cc1S(=O)(=O)Nc1ccc(Br)cc1 | 3.3 | 4.6 | 62.5* | 0.3
CC1(c2ccc(OC(F)F)cc2)NC(=O)N(CC(=O)NC2CCCCC2)C1=O (stereo not given) | 3.2 | 3.9 | -11.3 | 1.9
Cc1ccc(C(=O)NCCNC(=O)c2ccc(F)cc2)cn1 | / | 79.8* | -53.5 | /
Cc1ccc(Cl)cc1N1CCN(C(=O)Cc2c(C(=O)O)[nH]c3ccccc23)CC1 | 3.4 | -1.9 | 58.1* | 0.1
COc1ccc(N(C)C(=O)c2ccc3nc(-c4ccccc4)c(-c4ccccc4)nc3c2)cc1 | 0.6 | 3.1 | -3.4 | 0.4
Cc1cc(=O)n2[nH]c(C)c(-c3ccccc3)c2n1 | -0.6 | 6.6 | -38.9 | 0.0
CC1(c2ccc(OC(F)F)cc2)NC(=O)N(CC(=O)Nc2cccc(F)c2)C1=O (stereo not given) | / | 136.2* | -82.1 | /
CCOC(=O)C1=C(O)/C(=C/c2ccc(-c3ccccc3C(=O)O)o2)SC1=Nc1ccc(C)cc1 | / | 42.9 | -26.1 | /
C=CCOc1nc2c(c(=O)n(Cc3ccc(Cl)c(Cl)c3)c(=O)n2C)n1C | 0.9 | -1.6 | 50.6* | 0.8
CCOC(=O)/C=c1/s/c(=C/c2ccc3cc(OC)ccc3c2)c(=O)n1CC(=O)NCC1CCCO1 (stereo not given) | / | 79.2* | -45.3 | /

Bioassay records as filed in PubChem.
